Key:
LRRK2-G2019S [1] = target: T1, LRRK2-G2019S (Homo sapiens, UniProt Q5S007, G2019S); assay: Radiometric kinase assay, LRRK2-G2019S activity on MBP; format: biochemical; conditions: for inhibition of p-MBP (in words): screen of 84 antioxidants, 2 μmol/L; for reduction of p-MBP: G2019S on MBP, 2 μmol/L antioxidant, relative to vehicle control
LRRK2-G2019S [2] = target: T1, LRRK2-G2019S; assay: Filter-binding kinase assay, G2019S activity on LRRKtide; format: biochemical
How it was run: (§1)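 Recombinant LRRK2 G2019S (0.8 μg) with 5 μg synthetic peptide substrate, 10 μCi [γ32P]ATP and 1X kinase buffer in 40 μL, incubated at 30°C for 20 min. 10 μL of reaction spotted onto P81 phosphocellulose disks, washed twice in 75 mmol/L phosphoric acid, then counted by liquid scintillation. Reported as mean CPM ± SEM (n = 4) of phosphorylated peptide.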

LRRK2-G2019S [3] = target: T1, LRRK2-G2019S; assay: Filter-binding kinase assay, G2019S activity on PEPrx3; format: biochemical
How it was run: as §1

[4] = system: ddc‐GAL4‐hLRRK2 G2019S flies; assay: Oxidative state assays; format: in vivo, Drosophila; conditions: 10 μmol/L in food, relative fluorescence, control 31,756 ± 4142
[5] = system: LRRK2 G2019S‐expressing transgenic flies; assay: Number of TH+ DA neurons in G2019S fly brains; format: in vivo, Drosophila; conditions: 10 μmol/L in diet; for increase in number of neurons in PPM3: 60 days posteclosion
How it was run: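 G2019S transgenic flies (ddc-GAL4 driver) fed cornmeal food containing test compound at 10 μmol/L (DMSO) or plain food, at 25°C. Whole-mount adult brains dissected 60 days after eclosion and immunostained with rabbit anti-TH (1:200). DA neurons scored per cluster, including PPM3, by confocal microscopy. Given as mean count per cluster (n = 4; cohort of 20).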

[6] = cited from earlier work
dopaminergic neurons = conditions: mouse; cited from earlier work
[7] = system: LRRK2 G2019S‐expressing transgenic flies; assay: Climbing assay; format: in vivo, Drosophila; conditions: 10 μmol/L in diet
LRRK2-WT = LRRK2-WT (Homo sapiens, UniProt Q5S007); assay: Radiometric kinase assay, LRRK2-WT activity on MBP; format: biochemical; conditions: IC50 against LRRK2-WT, MBP substrate
LRRK2-WT, sequence (Q5S007 whole entry): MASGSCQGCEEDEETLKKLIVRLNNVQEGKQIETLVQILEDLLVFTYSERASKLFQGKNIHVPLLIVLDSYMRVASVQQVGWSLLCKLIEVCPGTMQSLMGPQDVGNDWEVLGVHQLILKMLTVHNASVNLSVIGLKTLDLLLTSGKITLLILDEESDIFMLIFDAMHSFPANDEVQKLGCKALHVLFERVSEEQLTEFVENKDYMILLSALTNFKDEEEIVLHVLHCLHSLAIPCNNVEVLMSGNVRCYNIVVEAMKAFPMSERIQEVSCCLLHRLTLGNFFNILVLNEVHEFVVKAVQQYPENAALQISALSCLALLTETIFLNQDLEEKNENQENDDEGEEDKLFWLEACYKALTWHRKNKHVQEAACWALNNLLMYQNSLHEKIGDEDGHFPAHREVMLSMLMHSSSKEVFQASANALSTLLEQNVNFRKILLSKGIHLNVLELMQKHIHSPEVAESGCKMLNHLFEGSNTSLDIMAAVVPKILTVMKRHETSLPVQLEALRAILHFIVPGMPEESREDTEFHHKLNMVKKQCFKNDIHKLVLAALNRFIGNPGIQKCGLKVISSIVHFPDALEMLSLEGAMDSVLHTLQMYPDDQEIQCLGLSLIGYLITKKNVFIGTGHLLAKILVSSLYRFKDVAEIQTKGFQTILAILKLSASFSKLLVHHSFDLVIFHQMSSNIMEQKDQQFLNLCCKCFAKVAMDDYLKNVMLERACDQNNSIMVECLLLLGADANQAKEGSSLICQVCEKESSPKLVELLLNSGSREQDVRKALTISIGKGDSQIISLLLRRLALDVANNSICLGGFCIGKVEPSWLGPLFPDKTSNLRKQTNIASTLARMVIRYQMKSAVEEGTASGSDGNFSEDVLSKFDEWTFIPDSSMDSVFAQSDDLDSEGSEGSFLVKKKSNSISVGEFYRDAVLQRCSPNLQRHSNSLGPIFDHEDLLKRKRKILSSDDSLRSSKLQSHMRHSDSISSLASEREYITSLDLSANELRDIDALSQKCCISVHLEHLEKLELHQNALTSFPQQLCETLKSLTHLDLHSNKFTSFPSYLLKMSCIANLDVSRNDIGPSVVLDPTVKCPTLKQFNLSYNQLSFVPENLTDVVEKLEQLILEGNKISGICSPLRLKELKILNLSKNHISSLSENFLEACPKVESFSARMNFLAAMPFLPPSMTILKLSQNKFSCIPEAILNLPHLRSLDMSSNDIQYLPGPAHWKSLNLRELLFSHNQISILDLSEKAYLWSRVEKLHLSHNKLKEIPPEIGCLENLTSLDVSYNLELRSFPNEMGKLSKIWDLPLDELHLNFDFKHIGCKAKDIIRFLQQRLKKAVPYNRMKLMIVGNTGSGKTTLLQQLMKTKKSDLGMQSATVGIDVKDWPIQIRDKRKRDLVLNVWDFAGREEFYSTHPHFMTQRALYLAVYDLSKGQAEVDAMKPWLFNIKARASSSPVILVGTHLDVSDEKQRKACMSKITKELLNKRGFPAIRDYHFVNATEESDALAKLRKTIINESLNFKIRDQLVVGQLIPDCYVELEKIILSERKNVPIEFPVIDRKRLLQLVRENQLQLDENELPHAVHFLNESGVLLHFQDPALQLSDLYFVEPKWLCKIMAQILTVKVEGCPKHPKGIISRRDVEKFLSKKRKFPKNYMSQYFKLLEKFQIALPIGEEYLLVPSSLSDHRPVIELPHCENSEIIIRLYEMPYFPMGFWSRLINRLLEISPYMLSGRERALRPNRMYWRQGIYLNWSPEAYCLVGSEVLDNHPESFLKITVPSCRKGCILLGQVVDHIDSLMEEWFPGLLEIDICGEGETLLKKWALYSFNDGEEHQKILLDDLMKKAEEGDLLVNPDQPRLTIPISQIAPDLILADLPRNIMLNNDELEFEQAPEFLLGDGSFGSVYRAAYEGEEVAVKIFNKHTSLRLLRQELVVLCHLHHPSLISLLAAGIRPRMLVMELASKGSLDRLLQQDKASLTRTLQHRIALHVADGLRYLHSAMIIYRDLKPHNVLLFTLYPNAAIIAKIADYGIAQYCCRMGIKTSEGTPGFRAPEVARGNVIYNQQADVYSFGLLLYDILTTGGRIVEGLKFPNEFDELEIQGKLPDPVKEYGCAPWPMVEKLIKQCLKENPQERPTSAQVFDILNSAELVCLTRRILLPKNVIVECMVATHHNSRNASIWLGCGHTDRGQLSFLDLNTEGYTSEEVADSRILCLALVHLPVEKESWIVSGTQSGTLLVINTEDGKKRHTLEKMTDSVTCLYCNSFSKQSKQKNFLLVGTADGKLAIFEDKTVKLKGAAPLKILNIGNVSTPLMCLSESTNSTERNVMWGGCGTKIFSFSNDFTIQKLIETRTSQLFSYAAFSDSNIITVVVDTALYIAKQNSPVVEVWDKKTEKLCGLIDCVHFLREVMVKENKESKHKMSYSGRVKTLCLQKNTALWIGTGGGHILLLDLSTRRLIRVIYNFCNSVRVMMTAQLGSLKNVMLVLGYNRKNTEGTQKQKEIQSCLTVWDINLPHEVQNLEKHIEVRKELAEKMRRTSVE

[8] = system: LRRK2 G2019S‐expressing transgenic flies; assay: Lifespan / survival of G2019S flies; format: in vivo, Drosophila; conditions: nonsignificant
How it was run: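 ddc-GAL4-hLRRK2 G2019S flies raised at 25°C on cornmeal food, replaced every 2 days, either plain or with test compound in DMSO added at 10 μmol/L. Read-out is the percentage of surviving flies; n = 4 cohorts of 60.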

T1 sequence (Q5S007 whole entry G2019S): as the sequence (Q5S007 whole entry) above, with G2019S counted along it

CC1=C(/C=C/C(C)=C/C=C/C(C)=C/C=C/C=C(C)/C=C/C=C(C)/C=C/C2=C(C)CCCC2(C)C)C(C)(C)CCC1 [β-carotene]
inhibition of p-MBP (in words) (LRRK2-G2019S [1]): Weak or noninhibitory

O=c1ccc2cc(O)c(O)cc2o1 [Esculetin]
kinase activity toward LRRKtide (in words) (LRRK2-G2019S [2]): most significantly reduced
kinase activity toward PEPrx3 (in words) (LRRK2-G2019S [3]): most significantly reduced
level of H2O2 in brain lysates [4]: 20,220 ± 1909
increase in number of neurons in PPM3 [5]: up to 55%
crossing of the blood–brain barrier [6]: readily cross the blood–brain barrier
protection of dopaminergic neurons against MPP+ (dopaminergic neurons): protect dopaminergic neurons against MPP+

Oc1cc(O)cc(/C=C/c2ccc(O)c(O)c2)c1 [Piceatannol]
kinase activity toward LRRKtide (in words) (LRRK2-G2019S [2]): most significantly reduced
kinase activity toward PEPrx3 (in words) (LRRK2-G2019S [3]): most significantly reduced
level of H2O2 in brain lysates [4]: 20,061 ± 2910
increase in number of neurons in PPM3 [5]: up to 55%
increase in climbing scores [7]: up to 22%

Cc1cc2c(C(C)C)c(O)c(O)c(C=O)c2c(O)c1-c1c(C)cc2c(C(C)C)c(O)c(O)c(C=O)c2c1O [Gossypol]
kinase activity toward LRRKtide (in words) (LRRK2-G2019S [2]): most significantly reduced
kinase activity toward PEPrx3 (in words) (LRRK2-G2019S [3]): most significantly reduced

CCCCCCCCOC(=O)/C=C/c1ccc(O)c(O)c1 [n-Octyl caffeate]
reduction of p-MBP (LRRK2-G2019S [1]): ~ 90%

Cc1c(O)cc2c(c1C)O[C@](C)(CCC[C@H](C)CCC[C@H](C)CCCC(C)C)CC2 [γ‐Tocopherol]
reduction of p-MBP (LRRK2-G2019S [1]): ~ 90%

O=C(/C=C/c1ccc(O)c(O)c1)O[C@H](Cc1ccc(O)c(O)c1)C(=O)O [Rosmarinic acid]
kinase activity toward LRRKtide (in words) (LRRK2-G2019S [2]): most significantly reduced
kinase activity toward PEPrx3 (in words) (LRRK2-G2019S [3]): most significantly reduced

O=c1cc(-c2ccccc2)oc2cc(O)c(O)c(O)c12 [Baicalein]
kinase activity toward LRRKtide (in words) (LRRK2-G2019S [2]): most significantly reduced
kinase activity toward PEPrx3 (in words) (LRRK2-G2019S [3]): most significantly reduced

N[C@@H](CCC(=O)N[C@@H](CS)C(=O)NCC(=O)O)C(=O)O [Glutathione]
inhibition of p-MBP (in words) (LRRK2-G2019S [1]): Weak or noninhibitory

CN[C@@H]1C[C@H]2O[C@@](C)([C@@H]1OC)n1c3ccccc3c3c4c(c5c6ccccc6n2c5c31)C(=O)NC4 [Staurosporine]
LRRK2 kinase activity (in words) (LRRK2-G2019S [1]; 10^−3 and 10^−1 μmol/L staurosporine, Fig. 1C): reduced kinase activity

CC1=CC(=O)C(C(C)C)=CC1=O [Thymoquinone]
IC50 (LRRK2-G2019S [1]; IC50 against LRRK2-G2019S, MBP substrate): 0.125 µM
IC50 (LRRK2-WT): 0.673 µM
kinase activity toward LRRKtide (in words) (LRRK2-G2019S [2]): most significantly reduced
kinase activity toward PEPrx3 (in words) (LRRK2-G2019S [3]): most significantly reduced
level of H2O2 in brain lysates [4]: 18,445 ± 1229
increase in number of neurons in PPM3 [5]: up to 55%
increase in climbing scores [7]: ≤ 17%
crossing of the blood–brain barrier [6]: readily cross the blood–brain barrier
protection of dopaminergic neurons against MPP+ (dopaminergic neurons): protect dopaminergic neurons against MPP+

CC(C)(Sc1cc(C(C)(C)C)c(O)c(C(C)(C)C)c1)Sc1cc(C(C)(C)C)c(O)c(C(C)(C)C)c1 [Probucol]
inhibition of p-MBP (in words) (LRRK2-G2019S [1]): Weak or noninhibitory
viability of TH+ neurons (in words) [5]: did not improve
decrease in lifespan [8]: 11%

COc1cc(/C=C/C(=O)CC(=O)/C=C/c2ccc(O)c(OC)c2)ccc1O [Curcumin]
reduction of p-MBP (LRRK2-G2019S [1]): ~ 90%

From article PMC4818746 (Annals of Clinical and Translational Neurology, 2016)
